# Screening data (PubChem BioAssay)
# Sampled rows, rich in hits. Any-hit rate of the full collection: about 3.5%.
# ERAP1 HTS inh: ERAP1 (human) enzyme inhibition | recombinant ERAP1, Leu-AMC fluorescence, 60 min | inhibition, % at 10.7 µM | 0.15% of 340,000 active | Q9NZ08;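 active = mean replicate inhibition of at least 30%, or all replicates individually reaching that 30% level; inactive = mean below 30% and not every replicate reaching it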;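 also: 0% = neutral control wells and 100% = L-leucinethiol positive control wells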
# Env fusion inh: blocks HIV Env-driven cell-cell fusion | HeLa-JRFL Env/CEM21 cell fusion, luciferase | inhibition, % at 12.3 µM | 1.1% of 360,000 active | AID 651610;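 active = mean replicate inhibition score of at least 50 and every replicate individually at or above 50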;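 also: 0% = plate neutral controls and 100% = maraviroc near 300 nM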
# rRNA inh HTS: selective bacterial rRNA inhibition in E. coli. E. coli WT GFP vs humanized-ribosome RFP mutants, fluorescence, 24 h; active compounds read low; DMSO median 0, no signal -100. GFP signal change (wild-type ribosome), % (test concentration not listed). 1.6% of 350,000 active;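 active = significant combined selectivity score with lowered wild-type GFP, culture density cut under 30%, mutant RFP and density less affected; inactive = any of these conditions unmet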
# Cneo AK release: causes C. neoformans cell lysis; adenylate kinase release luminescence, 4 h; normalised: neutral wells 0, clomiphene wells 100; lysis activity, % at 15 µM; 0.2% of 360,000 active;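 active = mean lysis activity across replicates of at least 80%, whatever share of replicates individually reach that level; inactive = mean lysis activity below 80%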
#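 Schedule: static 4 h at 37 °C with compound, 1 h detection; system: C. neoformans cells; benchmarks: Clomiphene as positive control; buffer or medium: fresh YPD medium; measure: luminescence rise reflecting yeast cell lysis; measured by: luminescent adenylate kinase detection reagent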
# PGC1a acetyl inh: modulators of PGC1a acetylation | U2OS PGC1a acetylation, AlphaScreen anti-acetyl-lysine; with virally co-expressed GCN5 acetyltransferase | inhibition, % at 15.6 µM | AID 651687 | 0.17% of 350,000 active;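 active = every replicate shows inhibition of at least 40%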;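 also: 0% = neutral control wells and 100% = positive control wells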
# FGF22 binding: binders of recombinant human FGF22 by thermal shift; Q9HCT0; SYPRO orange fluorescence; percent of sucrose octasulfate shift, DMSO zero; activity (Tm shift, normalised), % at 9.99 µM; 1.5% of 340,000 active; AID 651658;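 active = mean Tm shift, scaled 0 neutral to 100 positive control, at about 1.3% or above, every replicate too, limit read from the data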
# Numbers without * were called inactive; x = no result given; [ ] = remark or other dose.
SMILES,ERAP1 HTS inh,Env fusion inh,rRNA inh HTS,Cneo AK release,PGC1a acetyl inh,FGF22 binding
COc1ccccc1-c1cc(C(=O)NN)[nH]n1,3,5,-20*,-1,-16,0
Cc1nc(SCc2cccc(C(=O)O)c2)nc2c1CCCC2,-4,44,-8,x,-5,43*
Cc1nc2ccccc2nc1CN1CCN(Cc2ccc(F)c(F)c2)C(CCO)C1 (stereo unspecified),-3,8,3,-1,4,0
O=C(NCCN1CCC(n2c(=O)[nH]c3ccccc32)CC1)N1c2ccccc2Sc2ccccc21,-13,7,-36*,x,x,0
O=C(NC(=S)NC1CCCC1)c1ccccc1,2,-37,-26*,23,x,0
CC(O)CNCCCOc1ccc(Cl)cc1C(C)(C)C (stereo unspecified),3,0,-41*,x,-14,0
O=c1c(Oc2ccccc2F)coc2cc(OCc3cnn(-c4ccccc4)c3)ccc12,-1,-20,x,x,1,43*
Fc1ccc(NC(=S)NCCN2CCOCC2)c(F)c1F,1,0,8,x,x,43*
Cc1nc([N+](=O)[O-])cn1CC(O)c1ccc(-c2ccccc2)cc1 (stereo unspecified),0,8,-45*,0,16,0
CC(C)c1ccc(/C=C/c2ccc(=O)n(C)n2)cc1,-1,-121,-32,x,4,42
O=C(C[C@@H]1C=C[C@H](NC(=O)Cc2cccnc2)[C@H](CO)O1)Nc1ccccc1,5,-20[16.7 µM],-2,71,-9,0
O=C(Nc1ccc(C(=O)O)cc1)/C(=C\C=C\c1ccccc1)NC(=O)c1ccccc1Br,-42,-29,-16*,-3,3,0
COc1ccc(S(=O)(=O)N2CCC3(CC2)CN(Cc2ccncc2)[C@@H](CO)c2[nH]c4cc(OC)ccc4c23)cc1,-2,x,-4,x,34,0
COc1cc(CN(CC(C)C)S(=O)(=O)c2ccccc2Br)cc(OC)c1,2,-6,2,2,x,43*
CCCCCCN1C[C@H](O)[C@@H](n2cc(C3CC3)nn2)C[C@@H]1c1ccc(C)cc1,1,-10,-32,-1,x,44*
COc1ccc(/C=C/C(=O)OCC(=O)N2c3ccccc3CC2C)cc1OC (stereo unspecified),-3,-3,9,-1,8,0
COC(=O)c1ccc(COc2ccc(C)cc2[N+](=O)[O-])o1,2,8,-24*,-1,14,0
Cc1ccc2nc(C(=O)N3CCc4c([nH]c5ccccc45)C3c3ccccn3)cn2c1 (stereo unspecified),2,-3,-13,-2,x,43*
C[C@@H]1CCCCO[C@H](CN(C)C(=O)NC2CCCCC2)[C@@H](C)CN([C@@H](C)CO)C(=O)c2cc(NS(=O)(=O)c3cn(C)cn3)ccc2O1,5,18[16.7 µM],-2,0,x,0
COc1ccc(CN(C)C[C@H]2Oc3ccc(NC(=O)C4CC4)cc3C(=O)N([C@H](C)CO)C[C@@H]2C)cc1,0,26[16.7 µM],2,-1,6,0
O=C(COC(=O)Cn1cc(C(F)(F)F)ccc1=O)Nc1ccc(Br)cc1F,-4,-58,6,-14,x,0
O=C(CSc1ccc(F)cc1)N1CCN(S(=O)(=O)c2ccccc2)CC1,4,-12,-10,0,-3,44*
COC1CCN(C(=O)CC2C(=O)NCCN2CC(C)(C)C)CC1 (stereo unspecified),4,-3,17,x,x,0
Cc1nn(CC(=O)c2ccccc2Cl)c(C)c1[N+](=O)[O-],3,1,-5,x,-1,0
COc1ccc(N=c2oc3c(OC)cccc3cc2C(=O)NCc2ccco2)cc1OC,x,x,x,-3,x,x
SMILES,ERAP1 HTS inh,Env fusion inh,rRNA inh HTS,Cneo AK release,PGC1a acetyl inh,FGF22 binding
CCCCCn1c(=O)[nH]c2cc(C(=O)NC3CCN(Cc4ccccc4)CC3)ccc2c1=O,-1,17,1,-1,13,0
N#Cc1ccc(-c2ccc([C@H]3[C@H]4CN(C(=O)C5CCCC5)CC(=O)N4[C@H]3CO)cc2)cc1,0,x,-4,x,-16,x
Cc1ccccc1Cn1c(C(=O)OC(C)C)cc2c1ccn2C,x,54*,x,3,-10,x
CCOC(=O)N1CCN(C(=O)CNC(=O)Cn2cnc3ccccc3c2=O)CC1,-5,3,12,0,x,44*
CC(=O)OCCCCCCCCCCC[N+]1(C)CCCCC1,88*,5,3,x,x,0
Cc1nnc(NC(=O)CC(NC(=O)C(F)(F)F)c2ccccc2)s1 (stereo unspecified),-1,-2,6,x,x,0
O=C(CSc1ncnc2scc(-c3ccc(F)cc3)c12)c1ccc2c(c1)OCCO2,x,5,x,x,x,x
Cc1cc(Cl)ccc1OCCCC(=O)NN,-2,-1,3,1,1,42
O=S(=O)(c1cccc2cccnc12)N1CCN(c2ccccn2)CC1,4,6,-7,0,-7,43*
Cn1cc(CN2CCC(C(=O)N3CCCC3)CC2)c(-c2ccccc2F)n1,1,2,16,x,x,43*
Cc1cc(C)c2c(=O)[nH]n(C3CCOC(C)(C)C3)c2n1 (stereo unspecified),-4,7,8,5,2,0
O=C1N[C@@H](Cc2ccccc2)C(=O)N2CCCC12 (stereo partly specified),x,13,10,-1,6,0
C[C@@H]1CCCCO[C@@H](CN(C)C(=O)C2CCCCC2)[C@@H](C)CN([C@H](C)CO)C(=O)c2cc(NC(=O)Cc3ccccc3)ccc2O1,0,-8[16.7 µM],4,-1,3,0
C[C@H](CO)N1C[C@H](C)[C@@H](CN(C)C(=O)Nc2cccc(F)c2)Oc2ncc(C#CCN(C)C)cc2C1=O,-2,-4[16.7 µM],3,0,1,0
COc1ccc(NC(=O)Nc2ccc(CC(=O)O)cc2)cc1,-13,-7,20,x,-5,43*
COc1cc(Cl)c(CNC[C@H]2O[C@@H](n3cnc(C(N)=O)n3)[C@H](O)[C@@H]2O)c(Cl)c1O,2,-9,17,-2,-13,43*
Cn1c(=O)n(C)c2cc([N+](=O)[O-])c(N3CCN(C(=O)C(C)(C)C)CC3)cc21,5,7,-23*,x,-8,0
CC(=O)N1CCCc2cc(S(=O)(=O)Nc3ccccc3C)ccc21,-1,-6,0,-1,x,44*
